According to ChEMBL document CHEMBL3632613, “Pharmacokinetic, pharmacodynamic and metabolic characterization of a brain retentive microtubule (MT)-stabilizing triazolopyrimidine” (Bioorg Med Chem Lett, 2015):
Active and inactive are the calls of the source. No cut-off for these calls is given here.

Legend:
[1] = Retention time of the compound in mouse liver microsomes by LC-MS/MS method; type: ADME
[2] = tested on: QBI293; experiment: Stabilization of microtubule in human QBI293 cells assessed as increase in acetylated alpha-tubulin up to 1 uM incubated for 4 hrs; type: cell-based
[3] = tested on: QBI293; experiment: Cytotoxic activity against human QBI293 cells assessed as reduction in cel viability incubated for 24 hrs by alamar blue assay; type: functional, cell-based
Outline: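 QBI293 cells seeded 10,000/well, grown overnight at 37°C, 5% CO2, then exposed in triplicate to a nM–µM range (diluted from 20 mM DMSO stocks; 0.25% DMSO vehicle as 0% toxicity, 100 µM tubercidin as 100%) for 18 h. Alamar Blue was then added at 10% of well volume for another 6 h. Fluorescence read at ex 550/em 590 nm. Percent cytotoxicity was derived from RFUs.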

[4] = tested on: Plasma; experiment: Drug level in mouse plasma treated with at 5 mg/kg, ip cmpound-4 assessed as compound formation; conditions: in vivo
[5] = Half life in rat brain at 5 mg/kg, ip; type: ADME, organism-based
[6] = Half life in rat plasma at 5 mg/kg, ip; type: ADME, organism-based
[7] = tested on: Brain; experiment: Drug level in rat brain at 5 mg/kg, ip administered as single dose after 4 hrs; type: ADME, organism-based; conditions: in vivo
[8] = tested on: Brain; experiment: Drug level in rat brain at 5 mg/kg, ip administered as two repeated doses separated by 4 hrs interval; type: ADME, organism-based; conditions: in vivo
[9] = tested on: Mus musculus; experiment: In-vivo stabilization of microtubule in normal mouse assessed as increase in acetylated alpha-tubulin at 5 mg/kg, ip administered as two doses after 1 day; type: functional, organism-based
[10] = tested on: Plasma; experiment: Drug metabolism in mouse plasma assessed as formation of (S)-4-(5-chloro-7-((1,1,1-trifluoropropan-2-yl)amino)-[1,2,4]triazolo[1,5-a]pyrimidin-6-yl)-3,5-difluorophenol at 5 mg/kg, ip; conditions: in vivo
[11] = tested on: Plasma; experiment: Drug metabolism in mouse plasma assessed as formation of (S)-3-(4-(5-chloro-7-((1,1,1-trifluoropropan-2-yl)amino)-[1,2,4]triazolo[1,5-a]pyrimidin-6-yl)-3,5-difluorophenoxy)propanoic acid at 5 mg/kg, ip; conditions: in vivo

Retention_time [1]	Drug metabolism [4]	half-life [5]	half-life [6]	Drug uptake [7]	Drug uptake [8]	Drug metabolism [10]	Drug metabolism [11]	Structure (SMILES)	inhibition [2]	Activity [3]	Activity [9]
6.9 min	metabolite_detected							C[C@H](Nc1c(-c2c(F)cc(OCCC(=O)O)cc2F)c(Cl)nc2ncnn12)C(F)(F)F	inactive	inactive	
6.73 min	metabolite_detected							C[C@H](Nc1c(-c2c(F)cc(O)cc2F)c(Cl)nc2ncnn12)C(F)(F)F	inactive	inactive	
6.91 min		7 h	2.5 h	Active	Active	metabolite_detected	metabolite_detected	C[C@H](Nc1c(-c2c(F)cc(OCCCO)cc2F)c(Cl)nc2ncnn12)C(F)(F)F	Active	Active	Active
